Experimental data taken from publication PMC3309561 (Biochimica et biophysica acta, 2010).

Test system: 15 base pair duplex DNA
Experiment: Near-UV circular dichroism / UV absorbance titration of duplex DNA with peptide
Format: binding
Conditions: UV absorbance spectra during titration of duplex DNA, room temperature
Summary of the method: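 15 bp duplex DNA at 1.66 µM (typically 1–2 µM) was titrated at room temperature with small additions of a 5 mg/ml peptide stock. UV absorbance was acquired at the same time as the near-UV CD, in a 10 mm cell from 340 to 220 nm, across increasing peptide/DNA molar ratios. Uncorrected spectra show light scattering; zeroed spectra (340 nm) track 260 nm absorbance.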

- Turbidity (light scattering) above 310 nm of DNA with peptide: absence of turbidity
Substance: GIGKFLHSAKKFGKAFVGEIMNS-NH2 [Magainin 2 amide]
